Values after ≈ are worked out from the molar mass of the structure shown.
Legend:
Enterovirus [1] = assay: Lowest concentration to reduce viral effect by 50% or more against Rhinovirus (RV)-1A; format: functional
Method in brief: (§1)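 HeLa monolayers were seeded at (1.0-1.3) × 10^5 cells/well, grown 24 h at 36 °C in 5% CO2 to 60–75% cover, then refed with maintenance medium (1-2% heat-inactivated FCS) containing two-fold serial compound dilutions made from a 200 μg/mL stock in Me2SO/medium, with final Me2SO ≤0.1%. Cells were challenged with 10-100 TCID50 virus, and CPE was read microscopically at 48 and 72 h. MIC50 was the lowest concentration giving ≥50% CPE reduction versus virus control. Cytotoxicity was the lowest concentration causing cell death, a growth change or a morphology change in uninfected cultures.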

Coxsackievirus [2] = assay: Ratio of the MIC50 of 6-(4-Nitro-phenoxy)-nicotinonitrile compared to compound obtained in the same test for coxsackie A21; format: functional
Method in brief: (§2)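 Relative activity was calculated as the MIC50 of the positive control 5-cyano-2-(4-nitrophenoxy)pyridine divided by the MIC50 of the test compound. Both were measured in parallel in the same HeLa CPE test (48/72 h microscopic reading) against RV-1A, RV-2 or coxsackievirus A21.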

Enterovirus [3] = assay: Ratio of the MIC50 of 6-(4-Nitro-phenoxy)-nicotinonitrile compared to compound obtained in the same test for Rhinovirus (RV)-1A; format: functional; method in brief: as §2
HeLa = assay: Cytotoxicity concentration in HeLa cells; format: cell-based; conditions: human; method in brief: as §1
Coxsackievirus [4] = assay: Lowest concentration to reduce viral effect by 50% or more against coxsackie virus A21; format: functional; method in brief: as §1
Enterovirus [5] = assay: Ratio of the MIC50 of 6-(4-Nitro-phenoxy)-nicotinonitrile compared to compound obtained in the same test for Rhinovirus (RV)-2; format: functional; method in brief: as §2
Enterovirus [6] = assay: Lowest concentration to reduce viral effect by 50% or more against Rhinovirus (RV)-2; format: functional; method in brief: as §1

Structure (SMILES) | MIC50 (Enterovirus [1]) [µM] | Relative activity (Coxsackievirus [2]) | Relative activity (Enterovirus [3]) | Toxicity (HeLa) [µM] | MIC50 (Coxsackievirus [4]) [µM] | Relative activity (Enterovirus [5]) | MIC50 (Enterovirus [6]) [µM]
N#Cc1cc([N+](=O)[O-])ccc1Oc1c(Cl)cccc1Cl | 3.9 (≈ 1.21 µg/mL) | 0.8 | 5.3 | > 65 | 16.2 (≈ 5.01 µg/mL) | 25 | 0.52 (≈ 0.161 µg/mL)
N#Cc1cc([N+](=O)[O-])ccc1Oc1cccc(C(F)(F)F)c1 | 8.1 (≈ 2.5 µg/mL) | 5.3 | 1.6 | 41 | 3.9 (≈ 1.2 µg/mL) | 25.9 | 2 (≈ 0.616 µg/mL)
N#Cc1cc([N+](=O)[O-])ccc1Oc1ccccc1Cl | 4.5 (≈ 1.24 µg/mL) | 2.38 | 4.6 | 45 | 5.7 (≈ 1.57 µg/mL) | 4.6 | 4.5 (≈ 1.24 µg/mL)
COc1ccc(Oc2ccc([N+](=O)[O-])cc2C#N)cc1 | 46.3 (≈ 12.5 µg/mL) | 2.2 | 0.56 | 93 | 5.7 (≈ 1.54 µg/mL) | 2.2 | 11.6 (≈ 3.13 µg/mL)
N#Cc1ccc(Oc2ccc([N+](=O)[O-])cc2C#N)cc1 | 9.4 (≈ 2.49 µg/mL) | 0.33 | 2.2 | > 38 | 18.9 (≈ 5.01 µg/mL) | 1.1 | 9.4 (≈ 2.49 µg/mL)
N#Cc1ccc(Oc2ccc(Cl)c(Cl)c2)cc1 | 9.5 (≈ 2.51 µg/mL) | 11.3 | 2.7 | 24 | 2.3 (≈ 0.607 µg/mL) | 2.7 | 9.5 (≈ 2.51 µg/mL)
N#Cc1cc([N+](=O)[O-])ccc1Oc1ccccc1 | 5.4 (≈ 1.3 µg/mL) | 0.96 | 3.8 | > 42 | 2.7 (≈ 0.649 µg/mL) | 3.8 | 5.4 (≈ 1.3 µg/mL)
N#Cc1cc([N+](=O)[O-])ccc1Oc1cc(Cl)cc(Cl)c1 | 16.2 (≈ 5.01 µg/mL) | 0.8 | 1.6 | > 65 | 16.2 (≈ 5.01 µg/mL) | 1.6 | 8.1 (≈ 2.5 µg/mL)
N#Cc1ccc(Oc2ccc(Cl)c(Cl)c2)nc1 | 5 (≈ 1.33 µg/mL) | 13 | 4.1 | 377 | 2 (≈ 0.53 µg/mL) | 2.7 | 19 (≈ 5.04 µg/mL)
CC(=O)c1ccc(Oc2ccc([N+](=O)[O-])cc2C#N)cc1 | 22.2 (≈ 6.27 µg/mL) | 0.68 | 0.59 | > 177 | 3.5 (≈ 0.988 µg/mL) | 1.2 | 11.1 (≈ 3.13 µg/mL)
Cc1ccc(Oc2ccc([N+](=O)[O-])cc2C#N)cc1 | 5.1 (≈ 1.3 µg/mL) | 2.2 | 4.1 | 39 | 2.4 (≈ 0.61 µg/mL) | 2 | 5.1 (≈ 1.3 µg/mL)
Clc1ccc(Oc2ccc(Br)cn2)cc1Cl | 4 (≈ 1.28 µg/mL) | 6.5 | 6.5 | 78 | 4 (≈ 1.28 µg/mL) | 1.6 | 16 (≈ 5.1 µg/mL)
N#Cc1cccnc1Oc1ccc(Cl)c(Cl)c1 | 47 (≈ 12.5 µg/mL) | 1.1 | 0.55 | > 189 | 12 (≈ 3.18 µg/mL) | 1.1 | 24 (≈ 6.36 µg/mL)
CS(=O)(=O)c1ccc(Oc2ccc(Br)cc2)cc1 | 1.9 (≈ 0.622 µg/mL) | 2.5 | 9.8 | 38 | 7.6 (≈ 2.49 µg/mL) | 19.7 | 1 (≈ 0.327 µg/mL)
N#Cc1cc([N+](=O)[O-])ccc1Oc1cccc(Cl)c1Cl | 0.52 (≈ 0.161 µg/mL) | 3.2 | 25 | > 65 | 8.1 (≈ 2.5 µg/mL) | 50 | 0.26 (≈ 0.0804 µg/mL)
CS(=O)(=O)c1ccc(Oc2ccc(Cl)cc2)cc1 | 4.4 (≈ 1.24 µg/mL) | 11.8 | 11.8 | 44 | 2.2 (≈ 0.622 µg/mL) | 5.9 | 4.4 (≈ 1.24 µg/mL)
N#Cc1cc([N+](=O)[O-])ccc1Oc1ccc(Br)cc1 | 3.8 (≈ 1.21 µg/mL) | 3.3 | 6.8 | > 313 | 7.8 (≈ 2.49 µg/mL) | 6.8 | 3.8 (≈ 1.21 µg/mL)
O=C(O)c1cc([N+](=O)[O-])ccc1Oc1ccc(Cl)c(Cl)c1 | 19 (≈ 6.23 µg/mL) | 0.34 | 2.7 | 305 | 76.2 (≈ 25 µg/mL) | 1.4 | 38.1 (≈ 12.5 µg/mL)
N#Cc1cc([N+](=O)[O-])ccc1Oc1cc(Cl)ccc1Cl | 0.26 (≈ 0.0804 µg/mL) | 13 | 50 | > 162 | 2 (≈ 0.618 µg/mL) | 25 | 0.52 (≈ 0.161 µg/mL)
CSc1ccc(Oc2ccc(Cl)c(Cl)c2)nc1 | 4 (≈ 1.14 µg/mL) | 4.6 | 6.5 | 87 | 9 (≈ 2.58 µg/mL) | 5.8 | 9 (≈ 2.58 µg/mL)
N#Cc1cc([N+](=O)[O-])ccc1Oc1cccc2ccccc12 | 4.3 (≈ 1.25 µg/mL) | 1.2 | 6 | > 172 | 10.8 (≈ 3.14 µg/mL) | 11.8 | 1.1 (≈ 0.319 µg/mL)
N#Cc1cc([N+](=O)[O-])ccc1Oc1ccc(Cl)cc1 | 1.4 (≈ 0.385 µg/mL) | 7.2 | 18.5 | > 364 | 3.6 (≈ 0.989 µg/mL) | 9.3 | 2.8 (≈ 0.769 µg/mL)
N#Cc1cc([N+](=O)[O-])ccc1Oc1ccc(Cl)cc1Cl | 0.97 (≈ 0.3 µg/mL) | 13.3 | 85.6 | > 324 | 3.9 (≈ 1.21 µg/mL) | 49.8 | 0.52 (≈ 0.161 µg/mL)
N#Cc1ccnc(Oc2ccc(Cl)c(Cl)c2)c1 | 24 (≈ 6.36 µg/mL) | 1.1 | 1.1 | > 189 | 12 (≈ 3.18 µg/mL) | 2.2 | 12 (≈ 3.18 µg/mL)
COc1ccc(Oc2ccc(S(C)(=O)=O)cc2)cc1 | 22.5 (≈ 6.26 µg/mL) | 0.29 | 0.58 | > 180 | 90 (≈ 25 µg/mL) | 0.58 | 45 (≈ 12.5 µg/mL)
CS(=O)(=O)c1cccc(Oc2ccc(Cl)c(Cl)c2)n1 | 10 (≈ 3.18 µg/mL) |  | 2.6 | 157 | 157 (≈ 50 µg/mL) | 0.66 | 39 (≈ 12.4 µg/mL)
